{"source": "ChEMBL document CHEMBL4689842", "about": "“EUbOPEN Chemogenomics Library wave 1” (2021)", "type_in_all_cases": "toxicity, cell-based", "key": {"U2OS [1]": {"tested_on": "U2OS", "assay": "Multiplex assay against U2OS", "conditions": "human", "method_in_brief": "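At seeding, live cells were stained with Hoechst33342, BioTracker Green Microtubule Cytoskeleton Dye, MitoTracker Red and Annexin V Alexa Fluor 680. After compound addition they were imaged on a CQ1 microscope at 37°C and 5% CO2, and CellPathfinder machine-learning gating sorted them into Hoechst high-intensity objects or normal cells, with normal cells further split into healthy, pyknosed or fragmented nuclei and pyknosed cells into mitotic or apoptotic. Tubulin, mitochondrial-mass and membrane-permeability phenotypes are given as per cents of cells with healthy nuclei.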"}, "U2OS [2]": {"tested_on": "U2OS", "assay": "Incucyte cell viability with U2OS; further: filed as whole numbers so only -1 and 0 and 1 occur", "conditions": "human, 10 µM, compound concentration 10 uM"}, "Fibroblast": {"tested_on": "Fibroblast", "assay": "Incucyte cell viability with human fibroblast; further: filed as whole numbers so only -1 and 0 and 1 occur", "conditions": "10 µM, compound concentration 10 uM"}, "HEK-293T": {"tested_on": "HEK-293T", "assay": "Incucyte cell viability with HEK293T; further: filed as whole numbers so only -1 and 0 and 1 occur", "conditions": "human, 10 µM, compound concentration 10 uM"}, "[3]": {"conditions": "24 h, 10 µM, compound concentration 10 uM, replicate 1"}, "[4]": {"conditions": "24 h, 10 µM, compound concentration 10 uM, replicate 2"}, "[5]": {"conditions": "48 h, 1 µM, compound concentration 1 uM, replicate 1"}, "[6]": {"conditions": "48 h, 1 µM, compound concentration 1 uM, replicate 2"}, "[7]": {"conditions": "48 h, 10 µM, compound concentration 10 uM, replicate 1"}, "[8]": {"conditions": "48 h, 10 µM, compound concentration 10 uM, replicate 2"}, "[9]": {"conditions": "6 h, replicate number 1, timepoint 6 hours"}, "[10]": {"conditions": "12 h, replicate number 1, timepoint 12 hours"}, "[11]": {"conditions": "18 h, replicate number 1, timepoint 18 hours"}, "[12]": {"conditions": "24 h, replicate number 1, timepoint 24 hours"}}, "data": [{"smiles": "Cc1nc(Cc2cccc(C(F)(F)F)c2)sc1-c1ccc(C(N)=O)nc1", "note": "[TP-024n]", "values": [{"measurement": "Population Pyknosed Nuclei (%)", "setting": "U2OS [1]; [3]", "value": 21, "unit": "%"}, {"measurement": "Population Tubulin-Different-Phenotype (%)", "setting": "U2OS [1]; [3]", "value": 16, "unit": "%"}, {"measurement": "Total Cell Count", "setting": "U2OS [1]; [3]", "value": 241}, {"measurement": "Population Apoptotic (%)", "setting": "U2OS [1]; [4]", "value": 44, "unit": "%"}, {"measurement": "Population Fragmented Nuclei (%)", "setting": "U2OS [1]; [4]", "value": 14, "unit": "%"}, {"measurement": "Population Healthy Nuclei (%)", "setting": "U2OS [1]; [4]", "value": 58, "unit": "%"}, {"measurement": "Population Hoechst High Intensity Objects (%)", "setting": "U2OS [1]; [4]", "value": 2, "unit": "%"}, {"measurement": "Population Membrane Permeable-Phenotype (%)", "setting": "U2OS [1]; [4]", "value": 25, "unit": "%"}, {"measurement": "Population Mitochondria Different-Phenotype (%)", "setting": "U2OS [1]; [4]", "value": 32, "unit": "%"}, {"measurement": "Population Mitotic Cells (%)", "setting": "U2OS [1]; [4]", "value": 55, "unit": "%"}, {"measurement": "Population Normal (%)", "setting": "U2OS [1]; [4]", "value": 97, "unit": "%"}, {"measurement": "Population Pyknosed Nuclei (%)", "setting": "U2OS [1]; [4]", "value": 26, "unit": "%"}, {"measurement": "Population Tubulin-Different-Phenotype (%)", "setting": "U2OS [1]; [4]", "value": 22, "unit": "%"}, {"measurement": "Total Cell Count", "setting": "U2OS [1]; [4]", "value": 60}, {"measurement": "Population Apoptotic (%)", "setting": "U2OS [1]; [5]", "value": 32, "unit": "%"}, {"measurement": "Population Healthy Nuclei (%)", "setting": "U2OS [1]; [5]", "value": 88, "unit": "%"}, {"measurement": "Population Hoechst High Intensity Objects (%)", "setting": "U2OS [1]; [5]", "value": 3, "unit": "%"}, {"measurement": "Population Membrane Permeable-Phenotype (%)", "setting": "U2OS [1]; [5]", "value": 2, "unit": "%"}, {"measurement": "Population Mitochondria Different-Phenotype (%)", "setting": "U2OS [1]; [5]", "value": 8, "unit": "%"}, {"measurement": "Population Mitotic Cells (%)", "setting": "U2OS [1]; [5]", "value": 68, "unit": "%"}, {"measurement": "Population Normal (%)", "setting": "U2OS [1]; [5]", "value": 96, "unit": "%"}, {"measurement": "Population Pyknosed Nuclei (%)", "setting": "U2OS [1]; [5]", "value": 6, "unit": "%"}, {"measurement": "Population Tubulin-Different-Phenotype (%)", "setting": "U2OS [1]; [5]", "value": 7, "unit": "%"}, {"measurement": "Total Cell Count", "setting": "U2OS [1]; [5]", "value": 160}, {"measurement": "Population Apoptotic (%)", "setting": "U2OS [1]; [6]", "value": 33, "unit": "%"}, {"measurement": "Population Fragmented Nuclei (%)", "setting": "U2OS [1]; [6]", "value": 4, "unit": "%"}, {"measurement": "Population Healthy Nuclei (%)", "setting": "U2OS [1]; [6]", "value": 92, "unit": "%"}, {"measurement": "Population Hoechst High Intensity Objects (%)", "setting": "U2OS [1]; [6]", "value": 4, "unit": "%"}, {"measurement": "Population Membrane Permeable-Phenotype (%)", "setting": "U2OS [1]; [6]", "value": 3, "unit": "%"}, {"measurement": "Population Mitochondria Different-Phenotype (%)", "setting": "U2OS [1]; [6]", "value": 10, "unit": "%"}, {"measurement": "Population Mitotic Cells (%)", "setting": "U2OS [1]; [6]", "value": 66, "unit": "%"}, {"measurement": "Population Normal (%)", "setting": "U2OS [1]; [6]", "value": 95, "unit": "%"}, {"measurement": "Population Pyknosed Nuclei (%)", "setting": "U2OS [1]; [6]", "value": 3, "unit": "%"}, {"measurement": "Population Tubulin-Different-Phenotype (%)", "setting": "U2OS [1]; [6]", "value": 14, "unit": "%"}, {"measurement": "Total Cell Count", "setting": "U2OS [1]; [6]", "value": 122}, {"measurement": "Population Apoptotic (%)", "setting": "U2OS [1]; [7]", "value": 55, "unit": "%"}, {"measurement": "Population Fragmented Nuclei (%)", "setting": "U2OS [1]; [7]", "value": 20, "unit": "%"}, {"measurement": "Population Healthy Nuclei (%)", "setting": "U2OS [1]; [7]", "value": 56, "unit": "%"}, {"measurement": "Population Hoechst High Intensity Objects (%)", "setting": "U2OS [1]; [7]", "value": 5, "unit": "%"}, {"measurement": "Population Membrane Permeable-Phenotype (%)", "setting": "U2OS [1]; [7]", "value": 10, "unit": "%"}, {"measurement": "Population Mitochondria Different-Phenotype (%)", "setting": "U2OS [1]; [7]", "value": 19, "unit": "%"}, {"measurement": "Population Mitotic Cells (%)", "setting": "U2OS [1]; [7]", "value": 44, "unit": "%"}, {"measurement": "Population Normal (%)", "setting": "U2OS [1]; [7]", "value": 94, "unit": "%"}, {"measurement": "Population Pyknosed Nuclei (%)", "setting": "U2OS [1]; [7]", "value": 22, "unit": "%"}, {"measurement": "Population Tubulin-Different-Phenotype (%)", "setting": "U2OS [1]; [7]", "value": 13, "unit": "%"}, {"measurement": "Total Cell Count", "setting": "U2OS [1]; [7]", "value": 386}, {"measurement": "Population Apoptotic (%)", "setting": "U2OS [1]; [8]", "value": 72, "unit": "%"}, {"measurement": "Population Fragmented Nuclei (%)", "setting": "U2OS [1]; [8]", "value": 17, "unit": "%"}, {"measurement": "Population Healthy Nuclei (%)", "setting": "U2OS [1]; [8]", "value": 69, "unit": "%"}, {"measurement": "Population Hoechst High Intensity Objects (%)", "setting": "U2OS [1]; [8]", "value": 6, "unit": "%"}, {"measurement": "Population Membrane Permeable-Phenotype (%)", "setting": "U2OS [1]; [8]", "value": 32, "unit": "%"}, {"measurement": "Population Mitochondria Different-Phenotype (%)", "setting": "U2OS [1]; [8]", "value": 32, "unit": "%"}, {"measurement": "Population Mitotic Cells (%)", "setting": "U2OS [1]; [8]", "value": 27, "unit": "%"}, {"measurement": "Population Normal (%)", "setting": "U2OS [1]; [8]", "value": 93, "unit": "%"}, {"measurement": "Population Pyknosed Nuclei (%)", "setting": "U2OS [1]; [8]", "value": 13, "unit": "%"}, {"measurement": "Population Tubulin-Different-Phenotype (%)", "setting": "U2OS [1]; [8]", "value": 35, "unit": "%"}, {"measurement": "Total Cell Count", "setting": "U2OS [1]; [8]", "value": 93}, {"measurement": "Growth Rate", "setting": "U2OS [2]; [9]", "value": 0}, {"measurement": "Growth Rate", "setting": "U2OS [2]; [10]", "value": 0}, {"measurement": "Growth Rate", "setting": "U2OS [2]; [11]", "value": 0}, {"measurement": "Growth Rate", "setting": "U2OS [2]; [12]", "value": 0}, {"measurement": "Growth Rate", "setting": "Fibroblast; [9]", "value": 0}, {"measurement": "Growth Rate", "setting": "Fibroblast; [10]", "value": 0}, {"measurement": "Growth Rate", "setting": "Fibroblast; [11]", "value": 0}, {"measurement": "Growth Rate", "setting": "Fibroblast; [12]", "value": 0}, {"measurement": "Growth Rate", "setting": "HEK-293T; 0 h, replicate number 2, timepoint 0 hours", "value": 0}, {"measurement": "Growth Rate", "setting": "HEK-293T; [9]", "value": 0}, {"measurement": "Growth Rate", "setting": "HEK-293T; [10]", "value": 0}, {"measurement": "Growth Rate", "setting": "HEK-293T; [11]", "value": 0}, {"measurement": "Growth Rate", "setting": "HEK-293T; [12]", "value": 0}]}]}
